From ChEMBL document CHEMBL4364258, “Discovery of novel benzofuran-based compounds with neuroprotective and immunomodulatory properties for Alzheimer's disease treatment” (Eur J Med Chem, 2019)
pIC50, pKi: −log10 of the molar value. Active and inactive are the calls of the source. No cut-off for these calls is given here.

Legend:
Cannabinoid receptor 1 [1] = target: T1, Cannabinoid receptor 1 (Homo sapiens, UniProt P21554); assay: Displacement of 3[H]-CP55940 from human recombinant CB1 receptor expressed in HEK293 cell membranes measured after 90 mins
Cholinesterase [2] = target: T2, Cholinesterase (Homo sapiens, UniProt P06276); assay: Inhibition of human recombinant BuChE at 25 uM using butyrylthiocholine iodide as substrate preincubated for 20 mins followed by substrate addition by Ellman's spectrophotometric method relative to control
Cannabinoid receptor 1 [3] = target: T1, Cannabinoid receptor 1; assay: Displacement of 3[H]-CP55940 from human recombinant CB1 receptor expressed in HEK293 cell membranes measured after 90 mins by Cheng-Prusoff equation analysis
Homo sapiens = organism: Homo sapiens; assay: Selectivity index, ratio of Ki for displacement of 3[H]-CP55940 from human recombinant CB1 receptor expressed in HEK293 cell membranes to Ki for displacement of 3[H]-CP55940 from human recombinant CB2 receptor expressed in HEK293 cell membranes
Cannabinoid receptor 2 [4] = target: T3, Cannabinoid receptor 2 (Homo sapiens, UniProt P34972); assay: Displacement of 3[H]-CP55940 from human recombinant CB2 receptor expressed in HEK293 cell membranes measured after 90 mins
Cannabinoid receptor 2 [5] = target: T3, Cannabinoid receptor 2; assay: Displacement of 3[H]-CP55940 from human recombinant CB2 receptor expressed in HEK293 cell membranes measured after 90 mins by Cheng-Prusoff equation analysis
Cholinesterase [6] = target: T2, Cholinesterase; assay: Inhibition of human recombinant BuChE using butyrylthiocholine iodide as substrate preincubated for 20 mins followed by substrate addition by Ellman's spectrophotometric method
Cannabinoid receptor 2 [7] = target: T3, Cannabinoid receptor 2; assay: Inverse agonist activity at recombinant human CB2R expressed in CHOK1 cells assessed as increase in NKH477-stimulated intracellular cAMP levels preincubated for 15 mins followed by CB2 agonist JWH-133 addition and measured after 30 mins by chemiluminescent based cAMP Hunter assay; assay type: functional, cell-based
N9 [8] = assay: Immunomodulatory activity in LPS-induced mouse N9 cells assessed as reduction in TREM2 expression at 5 uM after 24 hrs by Western blotting analysis relative to control; assay type: functional, cell-based
Summary of the method: (§1)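 N9 microglia on poly-L-lysine in DMEM high glucose with 10% FBS, plated 2.5×10^5 cells/35 mm dish. Activated with LPS 100 ng/mL together with 0, 5 or 10 µM compound in serum-free DMEM for 24 h. Lysates run on 12.5% SDS-PAGE and immunoblotted for iNOS or TREM2, with GAPDH as loading control, ECL detection. Densitometry given as % of LPS alone, three experiments.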

Cannabinoid receptor 2 [9] = target: T3, Cannabinoid receptor 2; assay: Inverse agonist activity at recombinant human CB2R expressed in CHOK1 cells assessed as increase in NKH477-stimulated intracellular cAMP levels after 30 mins by chemiluminescent based cAMP Hunter assay; assay type: functional, cell-based
Summary of the method: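 CHO-K1 cells stably expressing human CB2R, 30,000 cells/well, held overnight. Compound dose-response with NKH-477 (forskolin analogue, 25 µM) for 30 min at 37 °C. cAMP measured by enzyme-fragment-complementation chemiluminescence. Normalized with NKH-477 alone = 100%. Three independent experiments in triplicate, mean ± SEM.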

N9 [10] = assay: Immunomodulatory activity in LPS-induced mouse N9 cells assessed as reduction in iNOS expression at 5 uM after 24 hrs by Western blotting analysis relative to control; assay type: functional; conditions: N9, 24 h; summary of the method: as §1
SH-SY5Y [11] = assay: Cytotoxicity against human SH-SY5Y cells assessed as effect on cell viability up to 5 uM after 24 hrs by MTT assay; assay type: cell-based
Summary of the method: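 SH-SY5Y cells grown in DMEM with 10% FBS, 2 mM L-glutamine and penicillin/streptomycin, seeded 2×10^4 cells/well, 24 h, then exposed 24 h to 1.25–40 µM. Viability read as MTT reduction: MTT 0.5 mg/mL in HBSS 2 h at 37 °C, formazan dissolved in isopropanol, absorbance 570 nm (reference 690 nm).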

Cannabinoid receptor 2 [12] = target: T3, Cannabinoid receptor 2; assay: Potency index, ratio of SR144528 Ki to compound Ki for displacement of 3[H]-CP55940 from human recombinant CB2
N9 [13] = assay: Downregulation of total GAPDH in LPS-induced mouse N9 cells at 5 uM after 24 hrs by Western blotting analysis; assay type: ADME, cell-based; conditions: n9, 24 h; summary of the method: as §1
Cholinesterase [14] = target: T2, Cholinesterase; assay: Potency index, ratio of galanthamine IC50 to compound IC50 for inhibition of human recombinant BuChE
SH-SY5Y [15] = assay: Neuroprotection against amyloid beta (1 to 42) induced toxicity in human SH-SY5Y cells after 4 hrs by MTT assay; assay type: functional, cell-based
Summary of the method: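 SH-SY5Y cells seeded 3×10^4/well, 24 h, then treated 4 h with Aβ1-42 oligomers (10 µM) plus compound at 0.625–5.0 µM. Read by MTT formazan exocytosis assay: MTT 0.5 mg/mL in HBSS 1 h at 37 °C, intracellular formazan dissolved in 1% Tween 20, absorbance 570 nm (reference 690 nm). At least three independent experiments.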

T3 sequence (P34972 whole entry): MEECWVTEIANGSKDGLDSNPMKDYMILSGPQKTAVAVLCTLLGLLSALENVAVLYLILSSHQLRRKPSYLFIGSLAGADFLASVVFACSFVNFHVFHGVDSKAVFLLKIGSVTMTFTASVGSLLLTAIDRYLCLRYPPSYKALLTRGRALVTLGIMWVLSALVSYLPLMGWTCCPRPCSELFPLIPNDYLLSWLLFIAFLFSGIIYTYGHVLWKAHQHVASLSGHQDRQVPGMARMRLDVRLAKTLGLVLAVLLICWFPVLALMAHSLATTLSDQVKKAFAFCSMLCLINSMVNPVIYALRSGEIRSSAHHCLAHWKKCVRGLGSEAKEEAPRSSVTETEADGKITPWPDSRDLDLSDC
T1 sequence (P21554 whole entry): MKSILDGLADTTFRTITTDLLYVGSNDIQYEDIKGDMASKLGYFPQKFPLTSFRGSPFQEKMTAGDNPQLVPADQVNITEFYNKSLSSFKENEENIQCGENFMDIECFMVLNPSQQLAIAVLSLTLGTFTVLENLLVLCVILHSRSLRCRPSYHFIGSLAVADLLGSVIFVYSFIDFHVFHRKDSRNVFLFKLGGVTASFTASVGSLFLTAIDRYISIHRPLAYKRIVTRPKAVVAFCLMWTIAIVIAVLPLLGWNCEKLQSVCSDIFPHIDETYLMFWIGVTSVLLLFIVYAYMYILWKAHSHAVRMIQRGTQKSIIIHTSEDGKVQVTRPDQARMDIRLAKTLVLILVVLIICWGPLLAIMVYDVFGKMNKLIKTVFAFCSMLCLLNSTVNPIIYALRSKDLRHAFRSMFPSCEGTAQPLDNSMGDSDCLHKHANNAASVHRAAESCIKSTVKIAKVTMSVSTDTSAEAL
T2 sequence (P06276 whole entry): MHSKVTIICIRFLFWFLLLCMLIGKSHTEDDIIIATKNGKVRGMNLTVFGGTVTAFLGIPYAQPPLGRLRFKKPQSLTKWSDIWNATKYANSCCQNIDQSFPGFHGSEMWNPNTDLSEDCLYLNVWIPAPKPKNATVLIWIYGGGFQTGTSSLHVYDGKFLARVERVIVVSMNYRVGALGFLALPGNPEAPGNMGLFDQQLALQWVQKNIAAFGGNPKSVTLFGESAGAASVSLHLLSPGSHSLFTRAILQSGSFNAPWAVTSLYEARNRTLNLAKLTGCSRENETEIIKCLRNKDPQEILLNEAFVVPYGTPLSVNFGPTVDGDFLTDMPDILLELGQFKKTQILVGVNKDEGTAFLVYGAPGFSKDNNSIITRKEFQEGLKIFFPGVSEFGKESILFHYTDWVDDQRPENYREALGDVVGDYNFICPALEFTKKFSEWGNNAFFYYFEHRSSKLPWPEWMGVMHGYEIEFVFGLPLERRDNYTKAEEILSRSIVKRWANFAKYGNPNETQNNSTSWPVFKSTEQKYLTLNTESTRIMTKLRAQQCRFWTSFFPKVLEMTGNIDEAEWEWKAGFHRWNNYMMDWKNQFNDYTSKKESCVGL

COc1ccc(-c2oc3ccccc3c2C(=O)c2ccc(NCc3cc(F)cc(F)c3)cc2)cc1
pIC50 (Cannabinoid receptor 1 [1]): < 5.00 | inhibition (Cholinesterase [2]): < 10% | pKi (Cannabinoid receptor 1 [3]): < 5.00 | Ratio Ki (Homo sapiens): > 33 | pIC50 (Cannabinoid receptor 2 [4]): 5.94 | pKi (Cannabinoid receptor 2 [5]): 6.52

COc1ccc(-c2oc3ccccc3c2C(=O)c2ccc(OCCCCN(C)Cc3ccccc3)cc2)cc1
pIC50 (Cannabinoid receptor 1 [1]): 5.45 | inhibition (Cholinesterase [2]): 35.2% | pKi (Cannabinoid receptor 1 [3]): 6.07 | pIC50 (Cholinesterase [6]): 3.66 | pIC50 (Cannabinoid receptor 2 [4]): < 5.00 | pKi (Cannabinoid receptor 2 [5]): < 5.00

COc1ccc(CNc2ccc(C(=O)c3c(-c4ccc(OC)cc4)oc4ccccc34)cc2)cc1
pIC50 (Cannabinoid receptor 1 [1]): < 5.00 | inhibition (Cholinesterase [2]): < 10% | pKi (Cannabinoid receptor 1 [3]): < 5.00 | Ratio Ki (Homo sapiens): > 10 | pIC50 (Cannabinoid receptor 2 [4]): 5.41 | pKi (Cannabinoid receptor 2 [5]): 5.99

COc1ccc(-c2oc3ccccc3c2C(=O)c2ccc(N(Cc3ccc(F)cc3)Cc3ccc(F)cc3)cc2)cc1
pIC50 (Cannabinoid receptor 1 [1]): < 5.00 | inhibition (Cholinesterase [2]): 75% | pKi (Cannabinoid receptor 1 [3]): < 5.00 | pIC50 (Cholinesterase [6]): 5.22 | Ratio Ki (Homo sapiens): > 23 | pIC50 (Cannabinoid receptor 2 [4]): 5.78 | pKi (Cannabinoid receptor 2 [5]): 6.37

COc1ccc(-c2oc3ccccc3c2C(=O)c2ccc(NCc3ccccn3)cc2)cc1
pIC50 (Cannabinoid receptor 1 [1]): < 5.00 | inhibition (Cholinesterase [2]): 15.3% | pKi (Cannabinoid receptor 1 [3]): < 5.00 | Ratio Ki (Homo sapiens): > 7.5 | pIC50 (Cannabinoid receptor 2 [4]): 5.29 | pKi (Cannabinoid receptor 2 [5]): 5.87

COc1ccc(-c2oc3ccccc3c2C(=O)c2ccc(N(C)Cc3ccc(F)cc3)cc2)cc1
Activity (Cannabinoid receptor 2 [7]): Dose-dependent effect | pIC50 (Cannabinoid receptor 1 [1]): 7.10 | inhibition (Cholinesterase [2]): < 10% | pKi (Cannabinoid receptor 1 [3]): 7.70 | Activity (N9 [8]): inactive | Activity (Cannabinoid receptor 2 [9]): Active | inhibition at 5 µM (N9 [10]): 60% | Activity (SH-SY5Y [11]): Non-Toxic | Ratio Ki (Homo sapiens): 7.4 | pIC50 (Cannabinoid receptor 2 [4]): 8.00 | pKi (Cannabinoid receptor 2 [5]): 8.57 | Ratio Ki (Cannabinoid receptor 2 [12]): 600

CCCCCNc1ccc(C(=O)c2c(-c3ccc(OC)cc3)oc3ccccc23)cc1
pIC50 (Cannabinoid receptor 1 [1]): 6.52 | inhibition (Cholinesterase [2]): 72.2% | pKi (Cannabinoid receptor 1 [3]): 7.10 | pIC50 (Cholinesterase [6]): 5.41 | Ratio Ki (Homo sapiens): 1.1 | pIC50 (Cannabinoid receptor 2 [4]): 6.59 | pKi (Cannabinoid receptor 2 [5]): 7.15

CCCCCCCNc1ccc(C(=O)c2c(-c3ccc(OC)cc3)oc3ccccc23)cc1
pIC50 (Cannabinoid receptor 1 [1]): 5.23 | inhibition (Cholinesterase [2]): 30.2% | pKi (Cannabinoid receptor 1 [3]): 5.78 | Ratio Ki (Homo sapiens): 4 | pIC50 (Cannabinoid receptor 2 [4]): 5.81 | pKi (Cannabinoid receptor 2 [5]): 6.39

COc1ccc(-c2oc3ccccc3c2C(=O)c2ccc(N(Cc3cc(F)cc(F)c3)Cc3cc(F)cc(F)c3)cc2)cc1
pIC50 (Cannabinoid receptor 1 [1]): < 5.00 | inhibition (Cholinesterase [2]): 67% | pKi (Cannabinoid receptor 1 [3]): < 5.00 | pIC50 (Cholinesterase [6]): 4.93 | pIC50 (Cannabinoid receptor 2 [4]): < 5.00 | pKi (Cannabinoid receptor 2 [5]): < 5.00

COc1ccc(-c2oc3ccccc3c2C(=O)c2ccc(OCCN(C)Cc3ccccc3)cc2)cc1
pIC50 (Cannabinoid receptor 1 [1]): 5.82 | inhibition (Cholinesterase [2]): 65% | pKi (Cannabinoid receptor 1 [3]): 6.37 | pIC50 (Cholinesterase [6]): 4.85 | Ratio Ki (Homo sapiens): 0.6 | pIC50 (Cannabinoid receptor 2 [4]): 5.58 | pKi (Cannabinoid receptor 2 [5]): 6.16

COc1ccc(-c2oc3ccccc3c2C(=O)c2ccc(-n3cc(COc4cccc(F)c4)nn3)cc2)cc1
pIC50 (Cannabinoid receptor 1 [1]): < 5.00 | inhibition (Cholinesterase [2]): < 10% | pKi (Cannabinoid receptor 1 [3]): < 5.00 | pIC50 (Cannabinoid receptor 2 [4]): < 5.00 | pKi (Cannabinoid receptor 2 [5]): < 5.00

CN(CCCCCCCOc1ccc(-c2oc3ccccc3c2C(=O)c2ccccc2)cc1)Cc1ccccc1
Activity (N9 [13]): Toxic

COc1ccc(-c2oc3ccccc3c2C(=O)c2ccc(NCc3ccccc3)cc2)cc1
pIC50 (Cannabinoid receptor 1 [1]): < 5.00 | inhibition (Cholinesterase [2]): < 10% | pKi (Cannabinoid receptor 1 [3]): < 5.00 | Ratio Ki (Homo sapiens): > 59 | pIC50 (Cannabinoid receptor 2 [4]): 6.18 | pKi (Cannabinoid receptor 2 [5]): 6.77

COc1ccc(-c2oc3ccccc3c2C(=O)c2ccc(NCC3CC3)cc2)cc1
pIC50 (Cannabinoid receptor 1 [1]): 5.78 | inhibition (Cholinesterase [2]): 22.4% | pKi (Cannabinoid receptor 1 [3]): 6.33 | Ratio Ki (Homo sapiens): 4.3 | pIC50 (Cannabinoid receptor 2 [4]): 6.39 | pKi (Cannabinoid receptor 2 [5]): 6.96

COc1ccc(-c2oc3ccccc3c2C(=O)c2ccc(N(Cc3ccccc3)Cc3ccccc3)cc2)cc1
pIC50 (Cannabinoid receptor 1 [1]): < 5.00 | inhibition (Cholinesterase [2]): 30.9% | pKi (Cannabinoid receptor 1 [3]): < 5.00 | Ratio Ki (Homo sapiens): > 11 | pIC50 (Cannabinoid receptor 2 [4]): 5.44 | pKi (Cannabinoid receptor 2 [5]): 6.04

COc1ccc(-c2oc3ccccc3c2C(=O)c2ccc(NCc3ccc(C#N)cc3)cc2)cc1
pIC50 (Cannabinoid receptor 1 [1]): 5.04 | inhibition (Cholinesterase [2]): < 10% | pKi (Cannabinoid receptor 1 [3]): 5.59 | Ratio Ki (Homo sapiens): 130 | pIC50 (Cannabinoid receptor 2 [4]): 7.05 | pKi (Cannabinoid receptor 2 [5]): 7.70

COc1ccc(-c2oc3ccccc3c2C(=O)c2ccc(OCCCCCN(C)Cc3ccccc3)cc2)cc1
pIC50 (Cannabinoid receptor 1 [1]): 5.14 | Ratio IC50 (Cholinesterase [14]): 19 | inhibition (Cholinesterase [2]): > 90% | pKi (Cannabinoid receptor 1 [3]): 5.75 | pIC50 (Cholinesterase [6]): 5.96 | pIC50 (Cannabinoid receptor 2 [4]): < 5.00 | pKi (Cannabinoid receptor 2 [5]): < 5.00

COc1ccc(-c2oc3ccccc3c2C(=O)c2ccc(OCCCN(C)Cc3ccccc3)cc2)cc1
pIC50 (Cannabinoid receptor 1 [1]): 5.69 | inhibition (Cholinesterase [2]): 35% | pKi (Cannabinoid receptor 1 [3]): 6.30 | pIC50 (Cholinesterase [6]): 3.87 | Ratio Ki (Homo sapiens): 4.2 | pIC50 (Cannabinoid receptor 2 [4]): 6.36 | pKi (Cannabinoid receptor 2 [5]): 6.92

COc1ccc(-c2oc3ccccc3c2C(=O)c2ccc(NCc3ccc(F)cc3)cc2)cc1
Activity (SH-SY5Y [15]): Dose-dependent effect | pIC50 (Cannabinoid receptor 1 [1]): 5.49 | inhibition (Cholinesterase [2]): 60.8% | pKi (Cannabinoid receptor 1 [3]): 6.11 | Activity (N9 [8]): inactive | inhibition at 5 µM (N9 [10]): 83% | Activity (SH-SY5Y [11]): Non-Toxic | Ratio Ki (Homo sapiens): 39 | pIC50 (Cannabinoid receptor 2 [4]): 7.15 | pKi (Cannabinoid receptor 2 [5]): 7.70
